CHRM1 PAM = potentiates human M1 receptor response to acetylcholine; P11229; CHO-K1 hM1, Fluo-8 calcium fluorescence, ACh EC20; 0% = ACh EC20, 100% = maximal ACh; activation, % at 3 µM; 360,000 compounds, 0.088% hits; AID 588819; in the data active = activation above about 19%, passing the limit was not always enough
CHRM5 PAM = positive allosteric modulators of human muscarinic M5 receptor | P08912 | CHO-K1 hM5, Fluo-8 calcium, ACh EC20 PAM; 0% = ACh EC20, 100% = ACh EC100 | activation, % at 3 µM | 360,000 compounds, 0.3% hits;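 active = activation above the run cutoff, the mean activation of all test compounds plus 3 SD, cut at about 18% in these data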
Target sequence (P08912 whole entry, looked up): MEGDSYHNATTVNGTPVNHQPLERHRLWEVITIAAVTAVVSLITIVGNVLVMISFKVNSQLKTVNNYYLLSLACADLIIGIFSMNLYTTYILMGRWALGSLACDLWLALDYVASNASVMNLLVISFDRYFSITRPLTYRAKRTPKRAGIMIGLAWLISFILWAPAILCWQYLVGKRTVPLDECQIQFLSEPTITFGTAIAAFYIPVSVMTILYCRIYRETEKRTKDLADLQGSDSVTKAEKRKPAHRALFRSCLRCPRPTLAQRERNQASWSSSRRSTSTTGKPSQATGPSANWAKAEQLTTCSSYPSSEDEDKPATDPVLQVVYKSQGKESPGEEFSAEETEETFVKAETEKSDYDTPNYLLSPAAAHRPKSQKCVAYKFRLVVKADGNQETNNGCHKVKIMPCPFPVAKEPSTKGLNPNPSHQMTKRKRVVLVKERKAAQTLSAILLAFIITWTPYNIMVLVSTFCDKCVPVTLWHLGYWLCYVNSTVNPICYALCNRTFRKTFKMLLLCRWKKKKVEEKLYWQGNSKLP
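system = human M5 receptor in CHO-K1 cells | reagent = EC20 acetylcholine as agonist stimulus | compound dosing = single-point, 3 µM nominal | incubation = Fluo-8 loading 80 min at 37 °C plus 30 min room temperature | detection = Fluo-8 calcium dye fluorescence, kinetic read | benchmarks = low control EC20 acetylcholine (0%), high control EC100 acetylcholine (100%)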
CHRM1 agonist = human M1 muscarinic receptor agonism; activation, % at 3 µM; CHO-K1 hM1, Fluo-8 calcium fluorescence, agonist mode; 0% DMSO, 100% acetylcholine EC100; P11229; 360,000 compounds, 0.33% hits;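 active = activation above the run's mean compound activation plus 3 SD, cut at about 16% in these data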;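 note: peak over basal fluorescence ratio within a 140 s kinetic read after compound addition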
CHRM1 antagonist = antagonists of human M1 muscarinic receptor | AID 588852 | inhibition, % at 3 µM | 360,000 compounds, 1.3% hits | CHO-K1 hM1, Fluo-8 calcium fluorescence, ACh EC80 antagonist;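 active = percent inhibition above its own plate's cutoff, namely the mean of that plate's compound wells plus 3 SD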;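 note: peak over basal fluorescence ratio during 140 s after agonist addition; 0% = ACh EC80 plus DMSO and 100% = DMSO alone without agonist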
CHRM5 antagonist = blocks acetylcholine activation of human M5 receptor; inhibition, % at 3 µM; P08912; 360,000 compounds, 0.59% hits; CHO-hM5 cells, Fluo-8 calcium fluorescence, ACh EC80; AID 624040;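 active = inhibition above a per-plate cutoff, the mean of that plate's test compounds plus 3 SD, cut at about 27% in these data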;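 note: 0% = acetylcholine EC80 with DMSO and 100% = DMSO without agonist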
M5 ag = agonists of human muscarinic M5 receptor (CHRM5) | CHO-K1 hM5 cells, Fluo-8 calcium fluorescence; 0% DMSO wells, 100% maximal acetylcholine response | activation, % at 3 µM | 360,000 compounds, 0.19% hits | AID 624037;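 active = activation above the run's mean over test compounds plus 3 SD, cut at about 23% in these data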;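 note: signal is peak over basal fluorescence ratio across the kinetic read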
* marks the source's active call; other numbers are inactive results; . = no result given. Hits are enriched below; roughly 2.1% of the tested compounds scored in any of these assays.

SMILES | CHRM1 PAM | CHRM5 PAM | CHRM1 agonist | CHRM1 antagonist | CHRM5 antagonist | M5 ag
Cc1ccccc1NC(=O)C1C2CC/C=C\CCC21 (configuration not stated) | -2.0 | 2.2 | -7.9 | 1.1 | -6.4 | -3.3
CN(C)c1ccc(-c2csc(C(C)(O)c3ccc(F)c(F)c3)n2)cc1 (configuration not stated) | -12.9 | -4.5 | -4.8 | 24.8* | 4.4 | -0.7
O=[N+]([O-])c1ccc(CN2CCCCCC2)cc1 | -0.8 | -0.6 | -3.4 | 0.9 | 13.6 | -6.6
COc1ccccc1C(CNC(=O)c1ccc(NS(=O)(=O)c2ccc(F)c(C)c2)cc1)N(C)C (configuration not stated) | -8.8 | -9.6 | 27.8* | 20.6 | -7.8 | -7.2
CCCS(=O)(=O)NC(=O)C1(C)CCN(C(=O)c2cc(F)cc(F)c2)C1 (configuration not stated) | 8.8 | -2.2 | -0.3 | -11.3 | 2.6 | -0.3
O=C(CSc1nnnn1-c1ccccc1)NCc1cccs1 | 5.4 | 19.9* | -4.5 | -5.6 | -17.5 | 3.3
CCOc1ccc(-c2nnc(N(CC)C(=O)C3CCC3)s2)cc1 | -5.8 | -7.5 | -3.1 | 11.8 | 5.8 | -3.6
O=C(Nc1ccc(Cl)c(Cl)c1)c1cccc(S(=O)(=O)NCc2cccnc2)c1 | -6.2 | -18.5 | 1.2 | 21.6 | 33.6* | 13.4
COc1ccc(-c2cc(=O)c3ccc(O)cc3o2)cc1 | 24.1* | 3.6 | 0.7 | -22.9 | -4.3 | -1.3
CCOc1ccc(Oc2nc(Nc3ccc(C)cc3)nc(N(C)C)n2)nn1 | 2.5 | 2.3 | -3.2 | -21.2 | -3.3 | -1.7
COc1ccc(C(=O)CSc2nnc(-c3cccs3)n2-c2ccccc2)cc1 | 4.3 | -2.4 | -3.0 | -3.2 | -18.1 | -1.8
CC1(C)N=C(SCC(=O)Nc2ccc(Cl)cc2Cl)C(c2ccccc2)=N1 | 0.2 | -0.9 | -2.5 | -3.8 | -2.5 | -9.7
CC1(C)C(=O)OC(c2ccccc2)C(C)(C)C1=O (configuration not stated) | -0.3 | -15.6 | -1.8 | 6.5 | 31.5* | -1.1
CCC1(CC)C(=O)N(c2ccccc2)C(=N)N(c2ccccc2)C1=O | 7.6 | 0.8 | -3.5 | -22.6 | -5.5 | -2.6
Cc1sc2ncnc(NCC(c3ccco3)N(C)C)c2c1C (configuration not stated) | -18.2 | -8.0 | -4.3 | 38.4* | 2.4 | -5.3
O=C(OCc1ccccc1)N1CCC2CC1c1cc(N3CCCCC3)ccc12 (configuration not stated) | -27.8 | -8.7 | -10.9 | 34.2* | 5.6 | -3.7
CCOc1nc(-c2ccccc2)ccc1-c1noc(COC)n1 | 13.8 | 18.2* | 0.5 | -15.7 | -12.1 | -6.6
OC(c1ccccc1)(c1ccccc1)C1CCN(CCCOc2ccc(F)cc2)CC1 | . | -24.3 | . | . | 55.5* | -3.7
O=C(CN1CCCCCC1)Nc1ccccc1Oc1ccccc1 | -25.7 | -10.1 | -8.8 | 40.6* | 10.0 | -14.8
COc1cccc(CN(C)C(=O)c2ccc(OCC(=O)Nc3cccc(C(F)(F)F)c3)c(OC)c2)c1 | -11.8 | -29.2 | 0.5 | 39.8* | 29.1* | 4.3
O=C(NCCCN1CCC(Cc2ccccc2)CC1)C1CC(=O)N(C2CCCC2)C1 (configuration not stated) | -21.9 | -0.3 | -12.4 | 32.8* | -0.5 | -4.3
CCOc1ccc(N(CC(=O)Nc2ccccc2C(=O)NCc2ccco2)S(C)(=O)=O)cc1 | 0.1 | -1.2 | -4.6 | -3.9 | -4.6 | 3.0
O=C(Cn1c(=O)c2cccn2c2ccc(F)cc21)N1CCN(c2ccc(F)cc2)CC1 | -1.3 | -9.9 | -2.6 | 1.1 | 28.2* | -2.5
CCCCN(C=O)c1c(CC)nc2c(OCc3ccccc3C)cccn12 | 4.7 | -5.0 | -8.4 | -18.6 | 3.2 | -2.4
CCOC(=O)C1CCN(C(=O)Nc2cccc(Cl)c2)CC1 | 5.7 | -1.0 | -2.2 | -13.1 | -2.3 | 1.4
SMILES | CHRM1 PAM | CHRM5 PAM | CHRM1 agonist | CHRM1 antagonist | CHRM5 antagonist | M5 ag
COc1ccc(C(=O)C(C)OC(=O)CN2C(=O)c3ccccc3C2=O)cc1 (configuration not stated) | 8.0 | 12.7 | 3.2 | -7.5 | 1.4 | 4.8
CC(=O)c1cccc(NC(=O)c2ccccc2OCc2ccc(F)cc2)c1 | -7.2 | -9.5 | -3.5 | 10.1 | 31.7* | -4.9
CN1C(=S)N(c2cccnc2)C(=O)/C1=C\c1ccc(N(C)C)cc1 | -19.6 | -20.9 | 39.4* | 44.2* | 31.3* | 59.9*
COC(=O)COc1ccc(Oc2cc(C)nc(SC)n2)nn1 | -0.9 | -2.6 | -2.6 | 2.5 | -4.0 | 1.7
Nc1ccc2c3c(cccc13)-c1ccccc1-2 | -13.8 | -31.2 | 36.8* | 42.4* | 63.1* | 204.7*
Cn1c(N)c(C(=O)CSc2nc(C3CC3)n(-c3ccccc3)n2)c(=O)n(C)c1=O | 4.0 | -2.8 | 22.3* | -12.6 | 8.2 | 6.1
CCCNC(=O)NC(=O)CSc1nc(C)cs1 | 13.3 | 9.2 | -14.8 | -15.0 | -5.0 | 1.4
CCN=C1SC(C(=O)Nc2ccc(OC)cc2)CC(=O)N1CC (configuration not stated) | -20.0 | -13.2 | -1.0 | 31.7* | 3.2 | 10.1
CN1CCN(CC#CCC(O)(c2ccccc2)C2CCCC2)CC1 (configuration not stated) | -16.5 | -10.6 | -5.8 | 34.1* | 5.8 | -7.7
Cc1ccc(COn2c(-c3ccc(Cl)cc3Cl)nc3ncccc32)cc1 | -21.7 | -19.1 | -5.6 | 35.0* | 4.6 | -9.4
COc1ccccc1CNC(=O)c1cc(-c2ccccc2C)n(CC2CC(c3cccc([N+](=O)[O-])c3)=NO2)n1 (configuration not stated) | -5.4 | -12.9 | -1.8 | 2.9 | 8.1 | -0.1
Cc1ccc(NS(=O)(=O)c2ccc(C)c(NC(=S)NCCN3CCOCC3)c2)c(C)c1 | 5.7 | -0.8 | -3.6 | -5.1 | 16.2 | 0.5
O=C(Nc1ccc(N2CCCC2)cc1)c1cc(Br)ccc1Cl | -28.4 | 3.7 | -8.5 | 52.6* | 7.3 | -2.2
N#Cc1cc(Cl)c(N2CCOCC2)cc1C#N | -1.1 | 7.7 | 0.0 | -14.6 | -0.7 | 1.2
CC(C)(C)NC(=S)NC(=O)C12CCC3CC(CC(C3)C1)C2 | 0.8 | -1.9 | -4.2 | 1.6 | 12.7 | -3.0
CCOC(=O)C1CCCN(c2cc(=O)n(C3CCCCC3)c(=O)[nH]2)C1 (configuration not stated) | 1.0 | -6.0 | 31.4* | 6.2 | 22.9 | 12.9
CC(=NNC(=S)N1CCCCCC1)c1cccc2cccnc12 | -1.7 | 1.3 | -2.4 | 0.7 | 4.6 | -3.7
Cc1c(NC(=O)C(C)OC(=O)Cc2ccc(F)cc2)c(=O)n(-c2ccccc2)n1C (configuration not stated) | -13.5 | -3.9 | -0.9 | 37.5* | 13.4 | 2.7
COc1ccc(Br)cc1C(=O)NCc1cccnc1 | 1.1 | -2.2 | -3.0 | 4.2 | -2.5 | -5.9

Assay outcomes as filed in PubChem.
